ΔTm, Control and Toxicity data for nine compounds are collected here from ChEMBL document CHEMBL1132248, “2,4-Diphenyl furan diamidines as novel anti-Pneumocystis carinii pneumonia agents” (J Med Chem, 1999).

Where “and” joins values, the source holds several entries; their conditions need not be identical. Identical values can stand only once.

Data set [1] has as its system Nucleic Acid.
Data set [2] is described as follows: The compound was tested for the increase in thermal melting of d(CGCGAATTCGCG)2.
The test system of data set [3] is Rattus norvegicus. In words: Percentage control of Pneumocystis carinii pneumonia in immunosuppressed rat at 10 uM/Kg/d administered intravenously. Format: functional. The method in brief:
(§1)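 Immunosuppressed rats with Pneumocystis carinii pneumonia were given test agent intravenously. The read-out was cysts per g of lung tissue, expressed as percent of pooled saline-treated controls (n = 46). Values below 1% of control fall within experimental error.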

For data set [4], the system named is Rattus norvegicus. In words: Toxicity in immunosuppressed rat after administration of 10 uM/Kg/d. Format: organism-based. The conditions noted are these: in vivo. The method in brief: (§2)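 Immunosuppressed rats with Pneumocystis carinii pneumonia; compounds given intravenously at the daily dose named in each line. Toxicity scored on a five-level scale from 0 to 5+; the paper calls the scores anecdotal rather than definitive. The same study scored lung cysts per gram against pooled saline controls (n = 46).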

Data set [5] deals with Rattus norvegicus. In words: Percentage control of Pneumocystis carinii pneumonia in immunosuppressed rat at 10 uM/Kg/d administered intravenously. Format: functional. The method in brief:
as §1

Data set [6] concerns Rattus norvegicus. In words: Toxicity in immunosuppressed rat after administration of 10 uM/Kg/d. Format: organism-based. The conditions noted are these: in vivo. The method in brief: as §2
Data set [7] has as its system Rattus norvegicus. The data set can be described thus: Percentage control of Pneumocystis carinii pneumonia in immunosuppressed rat at 1 uM/Kg/d administered intravenously. Format: functional. Summed up:
as §1

Data set [8] relates to Rattus norvegicus. In words: Toxicity in immunosuppressed rat after administration of 1 uM/Kg/d. The conditions noted are these: in vivo. Format: organism-based. Summed up: as §2
The test system of data set [9] is Nucleic Acid. This is another data set of the same source.
Data set [10] has as its system Rattus norvegicus. In words: Percentage control of Pneumocystis carinii pneumonia in immunosuppressed rat at 22 uM/Kg/d administered intravenously. Format: functional. Summed up: as §1
Data set [11] has as its system Rattus norvegicus. In words: Percentage control of Pneumocystis carinii pneumonia in immunosuppressed rat at 5 uM/Kg/d administered intravenously. It is filed as functional. Summed up: as §1
The subject of data set [12] is Rattus norvegicus. The data set can be described thus: Percentage control of Pneumocystis carinii pneumonia in immunosuppressed rat at 0.25 uM/Kg/d administered intravenously. Format: functional. Summed up:
as §1

Data set [13] relates to Rattus norvegicus. In words: Toxicity in immunosuppressed rat after administration of 1 uM/kg/day. Format: organism-based. The note with it: in vivo. The method in brief: as §2
For data set [14], the system named is Rattus norvegicus. In words: Toxicity in immunosuppressed rat after administration of 5 uM/Kg/d. The conditions noted are these: in vivo. It is filed as organism-based. Summed up: as §2
Data set [15] concerns Rattus norvegicus. In words: Percentage control of Pneumocystis carinii pneumonia in immunosuppressed rat at 20 uM/Kg/d administered intravenously. Format: functional. The method in brief: as §1
For data set [16], the system named is Rattus norvegicus. In words: Toxicity in immunosuppressed rat after administration of 0.2 5 uM/Kg/d. Format: organism-based. The note with it: in vivo. The method in brief:
as §2

As to `c1cc(-c2coc(-c3ccc(C4=NCCN4)cc3)c2)ccc1C1=NCCN1`, the figures for the ΔTm (with Nucleic Acid [1]; in [2]) were 16.8 and 7.2, respectively.
Compound `Cc1oc(-c2ccc(C(=N)N)cc2)c(C)c1-c1ccc(C(=N)N)cc1.Cl.Cl` had a Control in the data set on Rattus norvegicus [3] of 0.89%. The ΔTm in the data set with Nucleic Acid [1] was found to be 17; in data set [2] it was 6.5.
For the compound `Cl.Cl.N=C(NC1CC1)c1ccc(-c2coc(-c3ccc(C(=N)NC4CC4)cc3)c2)cc1`, the Toxicity in the data set on Rattus norvegicus [4] stood at 0. For the same compound, the values for the ΔTm (in the data set with Nucleic Acid [1]; in [2]) were 23.2 and 10.9, respectively. In the data set with Rattus norvegicus [5], this compound displayed a Control of 0.01%.
With `CC(C)C/N=C(/N)c1ccc(-c2coc(-c3ccc(/C(N)=N\CC(C)C)cc3)c2)cc1`, the results for the ΔTm (in the data set on Nucleic Acid [1]; in data set [2]) were 20.4 and 9.3, respectively.
`Cl.Cl.N=C(N)c1ccc(-c2coc(-c3ccc(C(=N)N)cc3)c2)cc1` had a Control with Rattus norvegicus [3] of 0.3%. Also, the ΔTm in the data set with Nucleic Acid [1] turned out to be 19; in [2], 9.1. Besides, the Toxicity with Rattus norvegicus [6] worked out at 0.
For the compound `Cl.Cl.N=C(NC1CCCC1)c1ccc(-c2coc(-c3ccc(C(=N)NC4CCCC4)cc3)c2)cc1`, the values for the Control in the data set with Rattus norvegicus [3] and in the data set with Rattus norvegicus [7] were 0.16% and 1.79%, respectively. Moreover, the Toxicity in the data set with Rattus norvegicus [4] and in the data set on Rattus norvegicus [8] was 0 in each case. The results for the ΔTm (with Nucleic Acid [1]; in [2]) were 20.4 and 13.6, respectively.
`Cc1oc(-c2ccc(/C(N)=N\C(C)C)cc2)c(C)c1-c1ccc(/C(N)=N\C(C)C)cc1.Cl.Cl` displayed a Control in the data set with Rattus norvegicus [3] of 24.43%. The compound also came in with a Toxicity in the data set with Rattus norvegicus [4] of 0. For the same compound, the ΔTm with Nucleic Acid [1] worked out at 12.5; in data set [2], 5.4.
As for `N=C(N)c1ccc(OCCCCCOc2ccc(C(=N)N)cc2)cc1` [PENTAMIDINE], the ΔTm in the data set on Nucleic Acid [9] was found to be 12.6; in data set [2], 4.8. This compound had a Control in the data set with Rattus norvegicus [10] of 2.3%.
In the case of `CC(C)/N=C(/N)c1ccc(-c2coc(-c3ccc(/C(N)=N\C(C)C)cc3)c2)cc1.Cl.Cl`, the Control with Rattus norvegicus [3] is 0.04% and 0.08%; in the data set on Rattus norvegicus [11], 0.08%; in the data set with Rattus norvegicus [12] it was 110.5%; in the data set with Rattus norvegicus [15], 0%. Besides, the ΔTm came out at 17.6 with Nucleic Acid [1] and 10.9 in data set [2]. The Toxicity with Rattus norvegicus [13], in the data set with Rattus norvegicus [6], in the data set on Rattus norvegicus [14] and in the data set on Rattus norvegicus [16] was 0 in each case.
